The record followed here is ChEMBL document CHEMBL4007441, “Novel Design of Heptad Amphiphiles To Enhance Cell Selectivity, Salt Resistance, Antibiofilm Properties and Their Membrane-Disruptive Mechanism” (J Med Chem, 2017).

Calls of active or inactive are those of the source. The rule behind the calls is not given here.

One data set concerns Staphylococcus aureus. Put plainly: Antibacterial activity against Staphylococcus aureus ATCC 29213 after 18 hrs by broth microdilution method. The data set is classed as functional. The conditions noted are these: ATCC 29213, 18 h. In outline:
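Broth microdilution. Exponential-phase bacteria grown in MHB at 37 °C, diluted to about 1 × 10^6 CFU/mL in MHB and mixed 1:1 with two-fold dilutions of peptide. MIC is the lowest concentration with no visible turbidity after 18 h at 37 °C. Controls were uninoculated broth and peptide-free culture. At least three repeats, duplicates each.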
For orientation: Dilution methods test growth across graded concentrations, often in twofold steps.

The subject of data set [1] is Pseudomonas aeruginosa. Put plainly: Antibacterial activity against Pseudomonas aeruginosa CICC 21625 after 18 hrs by broth microdilution method. Type of data set: functional. The note with it: CICC 21625, 18 h. Summed up: (§1)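 Broth microdilution in Mueller-Hinton broth. Exponential-phase bacteria (37 °C, 220 rpm shaking) were diluted to about 1 × 10^6 CFU/mL and mixed 1:1 with two-fold serial peptide dilutions. MIC is the lowest concentration with no visible turbidity after 18 h at 37 °C. Controls were uninoculated MHB and untreated culture. Run at least three times, two replicates each.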

The subject of data set [2] is Pseudomonas aeruginosa. In words: Antibacterial activity against Pseudomonas aeruginosa CICC 21630 after 18 hrs by broth microdilution method. The data set is classed as functional. The conditions noted are these: CICC 21630, 18 h. Summed up: as §1
Data set [3] concerns Pseudomonas aeruginosa. In words: Antibacterial activity against ciprofloxacin-resistant Pseudomonas aeruginosa 11411 after 18 hrs by broth microdilution method. The note with it: Pseudomonas aeruginosa, 11411, 18 h. Type of data set: functional. In outline:
(§2)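 Broth microdilution in Mueller-Hinton broth. Exponential-phase bacteria (37 °C, 220 rpm shaking) were diluted to about 1 × 10^6 CFU/mL and mixed 1:1 with two-fold serial peptide dilutions. Controls were uninoculated MHB and untreated culture. Run at least three times, two replicates each.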

For data set [4], the system named is Pseudomonas aeruginosa. In words: Antibacterial activity against gentamicin-resistant Pseudomonas aeruginosa 11421 after 18 hrs by broth microdilution method. Type of data set: functional. The conditions noted are these: Pseudomonas aeruginosa, 11421, 18 h. Summed up: as §2
In data set [5] the test system is Pseudomonas aeruginosa. Put plainly: Antibacterial activity against Pseudomonas aeruginosa 25349 clinical isolate after 18 hrs by broth microdilution method. Type of data set: functional. The note with it: Pseudomonas aeruginosa, 25349, 18 h.
Data set [6] concerns Pseudomonas aeruginosa. In words: Antibacterial activity against Pseudomonas aeruginosa 26305 clinical isolate after 18 hrs by broth microdilution method. Type of data set: functional. The conditions noted are these: Pseudomonas aeruginosa, 26305, 18 h.
Data set [7] concerns RAW264.7. Put plainly: Cytotoxicity in mouse RAW264.7 cells after 24 hrs by MTT assay. The conditions noted are these: raw264.7, 24 h. Type of data set: cell-based.
For data set [8], the system named is Pseudomonas aeruginosa. In words: Drug uptake in Pseudomonas aeruginosa ATCC 27853 treated with FITC-labeled compound at MIC after 30 mins by confocal fluorescence microscopy. The note with it: 0.5 h. Type of data set: ADME. In outline:
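Cells were pelleted at 5,000 g for 5 min, washed three times in PBS, smeared and imaged by confocal microscopy with 488 nm excitation.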

The subject of data set [9] is Lipopolysaccharide (LPS). Put plainly: Binding affinity to Pseudomonas aeruginosa ATCC 27853 LPS by SPR spectroscopic analysis. In outline: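 Biacore SPR. Peptides were amine-coupled to CM5 chips at 20 µg/mL in 10 mM acetate pH 6.0, giving about 1300 RU. LPS at 3.125–12.5 µg/mL in 20 mM Tris/100 mM NaCl pH 7.4 was flowed at 10 µL/min. Surfaces were regenerated with 50 mM NaOH plus 0.05% SDS. Three independent runs.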
For orientation: SPR reads the build-up and loss of mass on a sensor chip optically.

Data set [10] relates to RAW264.7. Put plainly: Inhibition of LPS-induced NO production in mouse RAW264.7 cells at 10 mg/L after 18 hrs by Griess assay. Type of data set: functional, cell-based. Summed up: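 RAW264.7 cells (5 × 10^5/well) were stimulated with LPS at 100 ng/mL, with or without peptide at 10 mg/L, for 18 h at 37 °C. Nitrite in the medium was measured with Griess reagent at 540 nm against a NaNO2 standard curve. Three independent experiments.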
Background: Griess reagent forms a coloured azo dye with nitrite.

Data set [11] has as its system RAW264.7. Put plainly: Downregulation of LPS-induced TNF-alpha level in mouse RAW264.7 cells at 10 mg/L after 18 hrs by ELISA. Type of data set: functional, cell-based. In outline:
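ELISA of secreted TNF-α in culture medium of RAW264.7 cells treated 18 h with LPS 100 ng/mL alone or with peptide at 10 mg/L. Samples were run in duplicate; release was normalized to untreated controls.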

The test system of data set [12] is RAW264.7. In words: Downregulation of LPS-induced IL-6 mRNA expression in mouse RAW264.7 cells at 10 mg/L after 18 hrs by real-time PCR analysis. Type of data set: functional, cell-based. Summed up: (§3)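 qRT-PCR: RAW264.7 cells were stimulated with LPS (100 ng/mL) with or without peptide at 10 mg/L for 18 h at 37 °C. Total RNA was taken up with TRIzol. Transcript levels were normalized to GAPDH and expressed as fold change versus untreated cells. Three experiments, triplicates each.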

Data set [13] deals with RAW264.7. Put plainly: Downregulation of LPS-induced IL-1beta mRNA expression in mouse RAW264.7 cells at 10 mg/L after 18 hrs by real-time PCR analysis. Type of data set: functional, cell-based. In outline:
as §3

For data set [14], the system named is Pseudomonas aeruginosa. Put plainly: Antibacterial activity against Pseudomonas aeruginosa ATCC 27853 after 18 hrs in presence of NaCl by broth microdilution method. Type of data set: functional. The note with it: ATCC 27853, 18 h. In outline: (§4)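 Broth microdilution MIC against ATCC 27853 in Mueller-Hinton broth with added salt at final concentrations: NaCl 150 mM, KCl 4.5 mM, NH4Cl 6 µM, ZnCl2 8 µM, FeCl3 4 µM. Inoculum about 1 × 10^6 CFU/mL from exponential phase, mixed 1:1 with two-fold peptide dilutions. MIC read as no visible turbidity after 18 h at 37 °C.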

In data set [15] the test system is Pseudomonas aeruginosa. In words: Antibacterial activity against Pseudomonas aeruginosa ATCC 27853 after 18 hrs in presence of KCl by broth microdilution method. The data set is classed as functional. The note with it: ATCC 27853, 18 h. In outline: as §4
The test system of data set [16] is Pseudomonas aeruginosa. In words: Antibacterial activity against Pseudomonas aeruginosa ATCC 27853 after 18 hrs in presence of NH4Cl by broth microdilution method. Type of data set: functional. The conditions noted are these: ATCC 27853, 18 h. In outline: as §4
The test system of data set [17] is Pseudomonas aeruginosa. Put plainly: Antibacterial activity against Pseudomonas aeruginosa ATCC 27853 after 18 hrs in presence of ZnCl2 by broth microdilution method. Type of data set: functional. The conditions noted are these: ATCC 27853, 18 h. Summed up:
as §4

Data set [18] has as its system Pseudomonas aeruginosa. In words: Antibacterial activity against Pseudomonas aeruginosa ATCC 27853 after 18 hrs in presence of MgCl2 by broth microdilution method. Type of data set: functional. The conditions noted are these: ATCC 27853, 18 h. In outline: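 Broth microdilution MIC in MHB against the reference strain. About 1 × 10^6 CFU/mL exponential-phase inoculum mixed 1:1 with two-fold peptide dilutions in medium containing 1 mM MgCl2 (final). Lowest concentration with no visible turbidity after 18 h at 37 °C.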

Data set [19] relates to Pseudomonas aeruginosa. In words: Antibacterial activity against Pseudomonas aeruginosa ATCC 27853 after 18 hrs in presence of FeCl3 by broth microdilution method. The data set is classed as functional. The note with it: ATCC 27853, 18 h. In outline:
as §4

The subject of data set [20] is Pseudomonas aeruginosa. In words: Antibiofilm activity in Pseudomonas aeruginosa ATCC 27853 assessed as reduction in biomass after 24 hrs by crystal violet staining-based method. Type of data set: functional. Summed up: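 Overnight culture was diluted 1:100 and grown 24 h at 37 °C to form biofilms. Loose cells were removed and fresh broth added with peptide at 1×, 4× or 8× MIC for another 24 h. Biofilms were stained with 0.1% crystal violet for 10 min, washed, and dye extracted in 95% ethanol before reading absorbance. Results are % of untreated biofilm; three repeats in duplicate, mean ± SD.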

Data set [21] relates to Lipopolysaccharide (LPS). In words: Inhibition of BODIPY-TR-cadaverine binding to Pseudomonas aeruginosa 10 LPS by fluorescence spectrophotometric analysis.

By MIC is commonly meant the lowest concentration found to suppress growth. Consider H-LRRLRRRWWRRRLRRL-NH2, for which the MIC against Staphylococcus aureus was found to be 8 µg/mL; against Pseudomonas aeruginosa [1] it was 16 µg/mL; with Pseudomonas aeruginosa [2], 8 µg/mL; in the data set on Pseudomonas aeruginosa [3] it was 8 µg/mL; in the data set on Pseudomonas aeruginosa [4], 16 µg/mL; with Pseudomonas aeruginosa [5], 16 µg/mL. For the same substance, the MIC with Pseudomonas aeruginosa [6] stood at 8 µg/mL; in the data set with Pseudomonas aeruginosa [14], 16 µg/mL; in the data set on Pseudomonas aeruginosa [15], 8 µg/mL; in the data set with Pseudomonas aeruginosa [16] it was 8 µg/mL; in the data set on Pseudomonas aeruginosa [17] it was 8 µg/mL; with Pseudomonas aeruginosa [18] it was 32 µg/mL. The MIC with Pseudomonas aeruginosa [19] is 8 µg/mL. This substance also had a CC10 in the data set on RAW264.7 [7] of 128 µg/mL. The Drug uptake entry in the data set on Pseudomonas aeruginosa [8] is on record as “Active”. The Activity entry with Lipopolysaccharide (LPS) [9], with Pseudomonas aeruginosa [20] and in the data set with Lipopolysaccharide (LPS) [21] was “Dose-dependent effect” each time. Moreover, the inhibition result in the data set on RAW264.7 [10] is “Active”. Also, the outcome in the data set with RAW264.7 [11], in the data set with RAW264.7 [12] and in the data set with RAW264.7 [13] was Active.
For the substance H-LRRLRRRWWWRRRLRRL-NH2, the MIC against Staphylococcus aureus worked out at 8 µg/mL; against Pseudomonas aeruginosa [1], 8 µg/mL; with Pseudomonas aeruginosa [2] it was 4 µg/mL; in the data set with Pseudomonas aeruginosa [3], 4 µg/mL; in the data set on Pseudomonas aeruginosa [4] it was 8 µg/mL; against Pseudomonas aeruginosa [5], 4 µg/mL. Moreover, the MIC in the data set on Pseudomonas aeruginosa [6] amounted to 4 µg/mL; in the data set on Pseudomonas aeruginosa [14], 8 µg/mL; with Pseudomonas aeruginosa [15], 4 µg/mL; in the data set on Pseudomonas aeruginosa [16], 4 µg/mL; with Pseudomonas aeruginosa [17] it was 8 µg/mL; with Pseudomonas aeruginosa [18] it was 16 µg/mL. The MIC in the data set on Pseudomonas aeruginosa [19] worked out at 4 µg/mL. For the same substance, the CC10 with RAW264.7 [7] was 256 µg/mL. For the same substance, the Drug uptake entry with Pseudomonas aeruginosa [8] was “Active”. Also, the Activity entry in the data set on Lipopolysaccharide (LPS) [9], in the data set with Pseudomonas aeruginosa [20] and in the data set on Lipopolysaccharide (LPS) [21] was “Dose-dependent effect” each time. Besides, the inhibition result with RAW264.7 [10] is “Active”. The result in the data set with RAW264.7 [11], with RAW264.7 [12] and in the data set on RAW264.7 [13] was Active.
